This note sets out measurements from ChEMBL document CHEMBL4602675, “The Marine Natural Product Manzamine A Inhibits Cervical Cancer by Targeting the SIX1 Protein” (J Nat Prod, 2020).

The LD50 is the dose at which mortality reaches 50%. Low readings indicate a more toxic substance, high ones a less toxic substance.

Calls of active or inactive are those of the source. The calls are words filed in the database; no cut-off is given here.

The subject of one data set is Ca-Ski. As to the kind of experiment: Antiproliferative activity against human CaSki cells assessed as reduction in cell viability at 2 to 4 uM incubated up to 72 hrs by CellTiter-Glo assay. The class given is functional, cell-based. (In ATP-based viability assays light output follows the ATP content of the culture.)
The next data set concerns SiHa. As to the kind of experiment: Antiproliferative activity against human SiHa cells assessed as reduction in cell viability at 2 to 4 uM incubated up to 72 hrs by CellTiter-Glo assay. It is filed as functional, cell-based.
The test system of another data set is C-33-A. As to the kind of experiment: Antiproliferative activity against human C33A cells assessed as reduction in cell viability at 2 to 4 uM incubated up to 72 hrs by CellTiter-Glo assay. The class given is functional, cell-based.
In a further data set the test system is HeLa. As to the kind of experiment: Antiproliferative activity against human HeLa cells assessed as reduction in cell viability at 2 to 4 uM incubated up to 72 hrs by CellTiter-Glo assay. It is filed as functional, cell-based.
The target of data set [1] is T1, Homeobox protein SIX1 (Homo sapiens) (UniProt Q15475).
T1 sequence (whole entry): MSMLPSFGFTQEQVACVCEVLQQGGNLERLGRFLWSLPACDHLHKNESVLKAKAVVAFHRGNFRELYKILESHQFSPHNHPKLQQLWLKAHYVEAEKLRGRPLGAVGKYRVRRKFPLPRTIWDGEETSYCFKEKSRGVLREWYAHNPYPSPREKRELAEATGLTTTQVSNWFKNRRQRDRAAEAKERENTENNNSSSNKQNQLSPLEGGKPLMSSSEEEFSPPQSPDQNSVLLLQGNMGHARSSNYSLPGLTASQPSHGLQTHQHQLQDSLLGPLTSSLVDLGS
As to the kind of experiment: Inhibition of SIX1 in human HeLa cells at 40 uM after 48 hrs by Western blot analysis. It is filed as cell-based. The essentials:
(§1)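 Cells seeded at 1 × 10^6 per 100 mm dish and treated next day at 10, 20 or 40 μM for 48 h. Harvested by trypsinization, PBS-washed, and lysed in RIPA buffer with protease inhibitors. Equal protein by colorimetric assay went to SDS-PAGE and PVDF. Primary antibody 1:500, blocked and diluted in 5% nonfat milk/TBST (SIX1) or 3% BSA (CK2α). HRP secondary 1:2000; chemiluminescent detection.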

Data set [2] deals with Casein kinase II subunit alpha (Homo sapiens) (UniProt P68400). The note with it: SiHa, 40 uM.
Data set [3] has as its target T1, Homeobox protein SIX1 (Homo sapiens). As to the kind of experiment: Inhibition of SIX1 in human C33A cells at 40 uM after 48 hrs by Western blot analysis. As to conditions: C-33-A. It is filed as cell-based. In short, it runs like this:
as §1
In general terms: A western blot detects proteins with antibodies after separation by electrophoresis.

The target is the same in data set [4]. As to the kind of experiment: Inhibition of SIX1 in human CaSki cells at 40 uM after 48 hrs by Western blot analysis. It is filed as cell-based. The note with it: Ca-Ski. In short, it runs like this:
as §1

The target of data set [5] is Casein kinase II subunit alpha (Homo sapiens) (UniProt P68400). The note with it: HeLa, 40 uM.
Data set [6] concerns the target T1, Homeobox protein SIX1 (Homo sapiens). As to the kind of experiment: Inhibition of SIX1 in human SiHa cells at 40 uM after 48 hrs by Western blot analysis. The class given is cell-based. In short, it runs like this: as §1
The target of data set [7] is Casein kinase II subunit alpha (Homo sapiens) (UniProt P68400). As to conditions: Ca-Ski, 40 uM.
The target is the same in data set [8]. As to conditions: C-33-A, 40 uM.
The next data set has as its system Keratinocyte. As to the kind of experiment: Cytotoxicity against human Keratinocytes assessed as reduction in cell viability at 4 uM incubated up to 72 hrs by trypan blue staining based cell counting assay.
Data set [9] in a line: Toxicity in po dosed mouse. It is filed as organism-based. As to conditions: in vivo.

Chain of Casein kinase II subunit alpha (Homo sapiens) (P68400 whole entry, looked up): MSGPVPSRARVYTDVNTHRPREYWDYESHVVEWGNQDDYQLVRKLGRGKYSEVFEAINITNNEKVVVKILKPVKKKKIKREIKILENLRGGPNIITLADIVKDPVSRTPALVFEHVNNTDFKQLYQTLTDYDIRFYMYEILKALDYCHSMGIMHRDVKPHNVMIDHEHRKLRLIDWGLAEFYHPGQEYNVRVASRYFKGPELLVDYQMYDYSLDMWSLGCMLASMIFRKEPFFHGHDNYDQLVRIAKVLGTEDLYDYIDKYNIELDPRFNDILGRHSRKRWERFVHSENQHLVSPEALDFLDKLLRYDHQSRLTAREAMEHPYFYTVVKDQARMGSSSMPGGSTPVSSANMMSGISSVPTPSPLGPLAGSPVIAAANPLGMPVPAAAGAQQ

`O=CC1=C[C@@]2(O)CC/C=C\CCCCN3CC[C@@H]1[C@]1(C[C@@H]4/C=C\CCCCN4[C@H]12)C3`: the outcome in the data set with Ca-Ski, with SiHa, in the data set on C-33-A and in the data set on HeLa was inactive.

On to `O=c1cc(-c2ccc(O)cc2)oc2cc(O)cc(O)c12`, for which the inhibition entry in data set [1], in [2], in data set [3], in data set [4], in data set [5] and in data set [6] was “Active” each time. In addition, the inhibition entry in [7] and in data set [8] was “Active” throughout.

With `Oc1cccc2c1[nH]c1c(C3=C[C@@]4(O)CC/C=C\CCCCN5CC[C@@H]3[C@]3(C[C@@H]6/C=C\CCCCN6[C@H]34)C5)nccc12`, the result in the data set on Ca-Ski, with SiHa, in the data set with C-33-A and in the data set on HeLa was Active. In addition, the Activity result in the data set on Keratinocyte is recorded as “Toxic”.

Regarding `O[C@]12C=C([C@H]3NCCc4c3[nH]c3ccccc43)[C@@H]3CCN(CCCC/C=C\CC1)C[C@@]31C[C@@H]3/C=C\CCCCN3[C@H]12`, the outcome in the data set on Ca-Ski, with SiHa, in the data set with C-33-A and with HeLa was inactive.

For `O=C1CCCN2[C@@H](CC1)C[C@]13CN4CCCC/C=C\CC[C@](O)(C=C(c5nccc6c5[nH]c5c(O)cccc56)[C@@H]1CC4)[C@H]23`, the result in the data set on Ca-Ski, in the data set on SiHa, with C-33-A and in the data set with HeLa was inactive.

In turn, `CC(=O)Nc1ccc(O)cc1` [ACETAMINOPHEN] showed an LD50 in data set [9] of 338 mg/kg.
